Screening results deposited in PubChem by Broad Institute.
RAD54 inh – inhibitors of human RAD54 branch migration, primary screen, biochemical, fluorescence, single point. inhibition, % at 10.4 µM. actives 0.14% (n = 360,000). DNA repair and recombination protein RAD54-like (Homo sapiens), Q92698. RAD54 Holliday junction branch migration, FAM/BHQ fluorescence. AID 602329, 2012;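 active = mean normalized replicate activity at least 40 and at least half of replicates scoring 40 or more; inconclusive = only one of the two criteria met; inactive = mean below 40 and under half of replicates reaching 40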;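 note: 0% = median of neutral control wells and 100% = median of positive control wells; inhibitors cause a drop in the FAM fluorescence signal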
rRNA inh HTS – reduced GFP signal of wild-type E. coli, primary screen, bacterial rRNA inhibitor project, GFP/RFP fluorescence, OD600, single point | E. coli WT GFP vs humanized-ribosome RFP mutants, 24 h; stronger effect = lower value; DMSO median 0, no signal -100 | actives 1.6% (n = 350,000) | GFP signal change (wild-type ribosome), % (no concentration beside the values);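 active = significant combined selectivity score with lowered wild-type GFP, culture density cut under 30%, mutant RFP and density less affected; inactive = any of these conditions unmet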
XiGFP reactiv – activators of inactive X chromosome reactivation, primary screen, imaging, XiGFP fibroblasts, GFP high-content imaging, set 2 | XiGFP mouse fibroblasts, % GFP-positive cells imaging, 3 d; cells co-treated with 5-aza-dC sensitizer; scaled so ellipticine positive control = 100% | activation, % at 7.58 µM | actives 0.055% (n = 360,000) | AID 743238, 2013;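 active = mean normalized replicate activation at least 10% and every replicate at or above 10%; inconclusive = only one of the two criteria met; inactive = mean below 10% and not all replicates reach 10%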;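 note: 0% = median of on-plate neutral control wells and 100% = ellipticine 6 µM median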
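material = 68-5-11 XiGFP fibroblast line | medium = DMEM plus 5-aza-dC sensitizer | schedule = 3 days compound exposure | benchmarks = positive control ellipticine, 6 µM final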
RAD52 anneal inh – RAD52 DNA annealing inhibitors, primary screen, biochemical, FRET, single point, set 2 | DNA repair protein RAD52 homolog (Homo sapiens), P43351 | recombinant RAD52 DNA annealing, FRET fluorescence | inhibition, % at 18.7 µM | actives 0.46% (n = 360,000) | AID 651710, 2012;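 active = every replicate showing at least 50% inhibition; inconclusive = mean inhibition at least 50% but not in every replicate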
E-selectin induc – E-selectin induction in HUVECs, primary screen, imaging, HUVEC, immunofluorescence imaging, single point; actives 0.37% (n = 260,000); AID 686992, 2013; normalized: neutral wells 0, TNF-alpha wells 100; activation, % at 7.58 µM;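 active = mean E-selectin-positive cell signal at least 10% of the positive control, reached in at least 60% of replicates, without over 20% cell loss; inconclusive = no rule given, readout overlaps actives, possibly toxicity-flagged; inactive = the rest, including those meeting only one limit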
Target sequence (P16581 whole entry, looked up): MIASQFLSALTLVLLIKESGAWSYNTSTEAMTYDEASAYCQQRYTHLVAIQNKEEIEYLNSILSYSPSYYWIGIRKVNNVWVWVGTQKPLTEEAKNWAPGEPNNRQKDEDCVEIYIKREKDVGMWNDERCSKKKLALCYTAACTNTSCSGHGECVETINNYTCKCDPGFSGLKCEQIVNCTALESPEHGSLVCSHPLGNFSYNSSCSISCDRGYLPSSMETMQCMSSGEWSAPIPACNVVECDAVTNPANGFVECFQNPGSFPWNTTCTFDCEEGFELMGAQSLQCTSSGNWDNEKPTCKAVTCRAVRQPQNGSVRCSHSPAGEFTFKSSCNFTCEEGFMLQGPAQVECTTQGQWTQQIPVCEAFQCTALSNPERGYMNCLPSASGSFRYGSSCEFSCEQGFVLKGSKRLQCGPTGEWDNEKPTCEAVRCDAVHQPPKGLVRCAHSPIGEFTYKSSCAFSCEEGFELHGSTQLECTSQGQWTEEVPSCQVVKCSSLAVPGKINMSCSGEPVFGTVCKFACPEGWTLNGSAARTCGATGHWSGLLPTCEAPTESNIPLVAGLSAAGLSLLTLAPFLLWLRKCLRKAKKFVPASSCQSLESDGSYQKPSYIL
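assay system = HUVEC, human umbilical vein endothelial cells | input = 3,000 HUVEC seeded per well | medium = EGM-2 growth medium on 0.1% gelatin-coated wells | dosing = one compound dose added by pin transfer | signal = immunofluorescence imaging | read-out basis = % PE-positive cells | control set = TNF-alpha, DMSO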
PglD inh – C. jejuni PglD acetyltransferase inhibitors, primary screen, biochemical, DTNB colorimetric, single point | UDP-N-acetylbacillosamine N-acetyltransferase PglD (Campylobacter jejuni) | purified PglD enzyme, DTNB colorimetric CoA detection | inhibition, % at 12.5 µM | actives 0.098% (n = 360,000); in the data active = inhibition above about 16%, passing the limit was not always enough; inconclusive = no clear call, values can overlap the other calls
AID977621 – growth inhibition of wild-type GFP E. coli, dose response, H69 mutant RFP, cherry-pick; AID 977621, 2014; 1,900 tested, under 10 active; E. coli wild-type GFP strain growth, fluorescence, 24 h; shares compounds with rRNA inh HTS; activity change, negative = inhibition at 50 µM;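 active = Wild-type ribosome reporter drop at least double the humanized mutant ribosome reporter drop, growth loss under a set limit; inconclusive = no clear call, values can overlap the other calls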;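 note: wild-type GFP and H69 mutant RFP strains grown together 50/50 in each well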
AID977628 – E. coli growth inhibition, wild-type GFP versus h24 humanized RFP strain, dose response, h24 mutant RFP vs wild-type GFP, cherry-pick. shares compounds with rRNA inh HTS. E. coli WT GFP strain growth, fluorescence, 24 h. activity change, negative = inhibition at 50 µM. 1,900 tested, under 10 active. AID 977628, 2014;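 active = compound lowering the normal-ribosome reporter at least twice as much as the humanized-ribosome reporter, growth loss under a set limit; inconclusive = no clear call, values can overlap the other calls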;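 note: wild-type GFP and h24 humanized RFP strains co-cultured 1 to 1 per well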
Starred values were filed as active, the others as inactive; ? = inconclusive; / = not tested or not shown; ! = not active in a repeat. Most compounds without a hit are left out; they make up all but 2% or so of the library.

SMILES | RAD54 inh | rRNA inh HTS | XiGFP reactiv | RAD52 anneal inh | E-selectin induc | PglD inh | AID977621 | AID977628
CCn1c(-c2cc(-c3ccc(OC(C)C)cc3)nc3ccccc23)n[nH]c1=S | 5 | -28* | / | -5 | / | 0 | / | ?
O=C(NCc1cccnc1)C1CCN(S(=O)(=O)c2cc([N+](=O)[O-])ccc2Cl)CC1 | 4 | -3.1* | 0 | -1 | / | -4 | -8.1 | -13
c1ccc(N2CCN(Cc3nc4ccccc4[nH]3)CC2)nc1 | -5 | 5 | 0 | -6 | 0 | -7 | / | /
Cc1ccc(-c2ccc(C3[C@@H]4CN(Cc5ccccc5)C[C@H]3N4)cc2)cc1 (stereo partly specified) | / | 0 | 0 | / | / | / | / | /
COc1cccc(C(=O)NC(=S)Nc2ccc(N3CCCC3)cc2)c1 | -8 | / | / | / | / | -2 | / | /
O=C(Nc1ccc(C(=O)Nc2ccccc2Cl)cc1)c1cccnc1 | 4 | -20* | 0 | -17 | / | 4 | -1.8 | -11
c1ccc2c(c1)Nc1cc3ccccc3cc1S2 | / | -21* | 0 | -14 | 9 | / | -5.3 | -7.6
O=C(/C=C/c1ccc(F)cc1)N1CCc2ccccc2C1 | -11 | -9 | 0 | -27 | 6 | -2 | / | /
O=C(c1ccc(CS(=O)Cc2ccccc2Cl)o1)N1CCN(c2cccc(Cl)c2)CC1 (stereo unspecified) | -9 | -2 | 0 | -26 | / | 1 | / | /
O=C(NC1CCCC1)N1CC(=O)N2[C@H](CO)[C@H](c3ccc(-c4cccnc4)cc3)[C@@H]2C1 | / | -4 | 0 | -15 | 0 | / | / | /
O=C(C[C@@H]1CC[C@@H]2[C@H](COC[C@@H](O)CN2Cc2cccc(F)c2)O1)NCc1cccc(F)c1 | -13 | -8 | 0 | 6 | 0 | 6 | / | /
O=C(NC1CCCC1)c1cc(-c2ccccc2Cl)on1 | 7 | -9 | 1 | -4 | / | -1 | / | /
CN(C)c1ccc(/C=C/c2cccc[n+]2[O-])cc1 | -20 | -9 | 0 | -216 | / | -2 | / | /
CCNC(=O)C1(C)CCCN(Cc2cccc3ccccc23)C1 (stereo unspecified) | -5 | -23* | 0 | -14 | 1 | 3 | / | ?
CO[C@@H]1CN(C)C(=O)c2ccc(NC(=O)CN(C)C)cc2OC[C@@H](C)N(C(=O)C2CCCCC2)C[C@H]1C | -7 | 3 | 0 | -7 | 0 | 2 | / | /
COc1cccc(Nc2c(F)c(F)c(F)c(F)c2C(=O)O)c1 | 2 | / | / | / | / | 9 | / | /
CC(C)c1ccc(-c2nc3ccccc3s2)cc1 | / | -16* | 0 | -11 | / | / | -3.1 | -4.9
CO[C@@H]1CN(C)C(=O)c2cc(NC(=O)C3CCCC3)ccc2OC[C@H](C)N(C(=O)CC2CC2)C[C@@H]1C | 2 | -1 | 0 | -9 | 0 | 1 | / | /
O=C(Nc1nc2ccccc2n1CCN1CCOCC1)c1ccccc1 | 2 | -16* | 0 | -17 | / | -7 | -32 | -26
C[C@@H]1CN([C@@H](C)CO)C(=O)c2cccc(N(C)C)c2O[C@@H]1CN(C)Cc1ccncc1 | 1 | 1 | 0 | -5 | 1 | 3 | / | /
O=C(CCC(=O)c1cccs1)OCC(=O)c1ccc(Cl)s1 | 16 | -18* | / | -20 | / | 5 | -16 | /
CCS(=O)(=O)Nc1ccc2c(c1)C(=O)N(C)C[C@H](OC)[C@H](C)CN(CC1CCCC1)[C@H](C)CO2 | 6 | 2 | 0 | / | 0 | 0 | / | /
O=C(CCC(=O)N1CCN(c2ccc(F)cc2)CC1)c1ccc(F)cc1 | / | -20* | 0 | -3 | / | / | -1.8 | -12
CS(=O)(=O)c1ccc(Cl)c(NC(=O)CSc2nncn2-c2ccccc2)c1 | 3 | -22* | 0 | -17 | / | -1 | -12 | -8.3
Cc1ccc(-c2ccc3c(c2)O[C@H](CN(C)C(=O)CN(C)C)[C@H](C)CN([C@H](C)CO)S3(=O)=O)cc1 | 9 | 4 | 0 | 11 | ? | -2 | / | /
SMILES | RAD54 inh | rRNA inh HTS | XiGFP reactiv | RAD52 anneal inh | E-selectin induc | PglD inh | AID977621 | AID977628
O=C(NC(=S)NC1CCCCCCCCCCC1)c1cccnc1 | -10 | / | / | / | / | -5 | / | /
CCn1ncc(Br)c1C(=O)Nc1ccc2c(c1)OCCO2 | / | -21* | 0 | -24 | 9 | / | / | -9.9
Fc1cnc(N2CCc3ccccc32)nc1N1CCc2ccccc21 | -5 | / | / | / | / | -6 | / | /
COC(C(=O)Nc1ccnn1C1CCN(Cc2ccc(Cl)s2)CC1)c1ccccc1 (stereo unspecified) | 2 | -22* | 0 | -5 | / | 1 | -4.8 | -9.8
Cc1ccc(NC(=O)CCc2c(C)nn(-c3ccc(N4CCCCC4)nn3)c2C)cc1F | 3 | -1 | 0 | -6 | / | -1 | / | /
COc1ccc(C(=O)Cn2c(C)nc([N+](=O)[O-])c2Br)cc1 | / | -35* | 0 | -7 | 7 | / | / | -11
CCN(CC(=O)Nc1cccc(S(=O)(=O)N2CCCC2)c1)CC(=O)Nc1ccccc1OC | / | -18* | 0 | -9 | 2 | / | -8.9 | -17
